RGS4 pot: potentiators or activators of RGS4. HEK293 M3R/inducible RGS4, carbachol calcium flux Fluo4; active compounds read low. B-score at 10 µM. actives 0.92% (n = 310,000);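 active = B-score of the integrated calcium signal more than 4 SD below the library mean, with starting fluorescence not abnormally high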;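 also: negative B-score means reduced calcium response which marks RGS4 activation or potentiation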
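Material: Inducible-RGS4 HEK293 cells carrying M3 receptor; also added: carbachol at ECmax as muscarinic agonist stimulus; incubation: compound preincubation 20 min at room temperature before agonist; signal: Fluo4-AM (2 µM) calcium-flux fluorescence, kinetic read; measure: integrated calcium ratio converted to B score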
MrgX1 PAM: allosterically activates human MrgX1 receptor signaling. MrgX1-HEK293, Fluo-4 calcium flux, FDSS; active compounds read high. actives 0.63% (n = 310,000). B-score at 10 µM. Q96LB2;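 active = plate-corrected calcium response at least 3 library SD above typical, normal starting fluorescence, not activating the receptor alone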;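 also: compound read alongside a low EC10 to EC30 dose of BAM8-22 agonist; peak minus trough fluorescence over baseline measured at the second addition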
Target sequence (Q96LB2 whole entry, looked up): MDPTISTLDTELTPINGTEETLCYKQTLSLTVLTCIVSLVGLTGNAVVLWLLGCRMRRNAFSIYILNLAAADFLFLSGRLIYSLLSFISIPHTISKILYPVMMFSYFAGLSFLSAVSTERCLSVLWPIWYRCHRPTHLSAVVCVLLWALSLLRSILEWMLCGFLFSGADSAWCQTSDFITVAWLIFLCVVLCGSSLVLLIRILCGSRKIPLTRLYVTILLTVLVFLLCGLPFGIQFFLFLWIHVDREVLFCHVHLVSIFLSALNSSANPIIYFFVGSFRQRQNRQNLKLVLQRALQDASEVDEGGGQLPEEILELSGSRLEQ
MrgX1 agonist: human MrgX1 receptor agonism, primary screen. actives 0.44% (n = 310,000). AID 588627. Q96LB2. MrgX1-HEK293 cells, Fluo-4 calcium fluorescence, agonist mode; active compounds read high. B-score at 10 µM;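 active = calcium response B-score plate-corrected fluorescence ratio at least 3 library SD, with starting fluorescence B-score inside 5 SD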
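Test system: HEK293 cells stably expressing human MrgX1 receptor; Input: fifteen thousand cells per well; Dosing: compound delivered in addition one of three; Schedule: overnight seeding, then 1 h dark dye loading; Technique: Fluo-4 NW calcium fluorescence; Measure: B-scored fluorescence response ratio; Controls: positive and negative controls per plate.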
RGS4 inh: inhibitors of human RGS4. HEK293 M3R/RGS4 inducible, Fluo-4 calcium flux; active compounds read high; triggered by carbachol at its EC20. B-score at 10 µM. AID 463165. P49798. actives 0.45% (n = 310,000);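 active = B-score, a plate-corrected calcium signal, over three deviations above library mean, with baseline fluorescence within five deviations of library mean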;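 also: RGS4 expression induced by doxycycline in cells with stable M3 receptor; B-score is computed from the integrated fluorescence ratio over baseline after carbachol; higher B-score means a larger calcium signal and so more RGS4 inhibition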
Target sequence (P49798 whole entry, looked up): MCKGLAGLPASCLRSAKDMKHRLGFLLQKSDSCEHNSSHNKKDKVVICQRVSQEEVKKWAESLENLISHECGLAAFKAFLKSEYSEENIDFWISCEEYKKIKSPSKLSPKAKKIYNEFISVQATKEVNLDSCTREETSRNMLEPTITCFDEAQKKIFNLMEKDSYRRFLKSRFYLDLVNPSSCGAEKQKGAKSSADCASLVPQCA
MrgX1 antag: human MrgX1 receptor antagonism, primary screen; MRGX1-HEK293 calcium flux, Fluo-4, BAM8-22 antagonism; active compounds read low; Q96LB2; actives 1.3% (n = 310,000); B-score at 10 µM;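 active = calcium-response B-score plate-corrected more than 3 library SD below zero, starting fluorescence within 5 deviations, no agonist response on first addition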;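 also: peak minus trough fluorescence over baseline after final BAM8-22 challenge near maximal dose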
The depositor's hits bear a star; i = inactive; · = no result given. Only some compounds are listed: those with a hit (about 3.5% of all), similar ones and a draw of the others.

SMILES	RGS4 pot	MrgX1 PAM	MrgX1 agonist	RGS4 inh	MrgX1 antag
FC(F)Oc1ccc(C2N=C(c3ccccc3)NO2)cc1 (configuration not stated)	i	i	i	i	i
COc1cccc(N2C(=O)CC(NNc3nc4ccccc4s3)C2=O)c1 (configuration not stated)	i	i	29.9*	i	i
CCN(CC)C(=O)C1=C(C)Nc2ncnn2C1c1cccnc1 (configuration not stated)	i	i	i	i	i
O=c1c2ccccc2nc(COc2ccccc2)n1/N=C/c1ccc(O)c(O)c1	-7.65*	i	i	i	i
CCOC(=O)N1CCN(C(=O)CSCC(=O)Nc2nc(-c3ccccc3)cs2)CC1	i	i	i	i	i
CN(C)c1ccc(/C=C/c2nc3ccccc3c(=O)n2CCO)cc1	i	i	32.2*	i	i
COc1ccccc1CN(CC(=O)NCc1ccc(F)cc1)C(=O)c1csnn1	i	i	i	i	i
Nn1c(SCc2ccccc2)nnc1-c1ccco1	i	i	i	i	-5.69*
Cc1cc(/C=C2\SC(=S)N(C)C2=O)c(C)n1-c1cccc(O)c1	i	i	i	i	-5.73*
CCCNC(=S)N1CCC(NC(=O)c2ccc(C)cc2)CC1	i	i	i	i	i
Cc1ccc(S(=O)(=O)N(C)c2ccc(C(=O)Nc3ccc(C)cn3)cc2)cc1	i	i	i	i	i
O=C(/C=C/c1cccnc1)c1ccc(NC(=O)c2cccc(Br)c2)cc1	i	7.07*	i	i	i
CN(C)S(=O)(=O)c1cccc(NC(=O)c2cc(=O)[nH]c3ccccc23)c1	i	i	i	i	i
Nc1nc(-c2ccccn2)nc(N)c1Cc1c(F)cccc1Cl	i	i	i	i	i
CCC/C=C(\CCC)C(NS(=O)(=O)c1ccc(C(F)(F)F)cc1)c1ccccc1 (configuration not stated)	-8.15*	i	i	i	i
Cc1cc2oc(=O)cc(CN3CCCCC3)c2cc1C(C)C	i	i	50.9*	i	i
COc1ccc(Br)c(C(=O)N(C)CC(=O)Nc2ccc(N3CCOCC3)cc2)c1	i	i	i	i	i
C/C(=N\OC(=O)c1ccc(F)cc1)c1ccc(F)c(F)c1	i	i	i	i	i
Fc1ccc(C(CCCn2nnc(-c3cccnc3)n2)c2ccc(F)cc2)cc1	-8.74*	i	i	i	i
O=C(Cc1c(F)cccc1Cl)NNC(=S)Nc1ccc(S(=O)(=O)Nc2ncccn2)cc1	i	i	i	i	i
Brc1ccc(C2=Nn3cnnc3SC2)cc1	i	i	i	i	i
COc1cc(/C=N/NC(=O)c2ccc(F)cc2)ccc1OC(=O)c1ccco1	i	i	i	i	i
O=C(NCCc1ccccc1)c1ccc2nc(-c3ccco3)c(-c3ccco3)nc2c1	i	i	i	i	-7.87*
CCOc1cccc(CNc2ccc(O)cc2)c1OCc1ccccc1Cl	i	i	29.4*	i	i
CN1CCc2cc3c(c4c2[C@H]1[C@H](O)c1ccccc1-4)OCO3	-7.37*	i	i	i	i
SMILES	RGS4 pot	MrgX1 PAM	MrgX1 agonist	RGS4 inh	MrgX1 antag
COc1cc(/C=C/C(=O)c2ccc3c(c2)OCCO3)cc(Br)c1OCC(=O)N(C)C	i	i	i	i	-5.58*
COc1ccc(NC(=O)CN(C)C(=O)c2cc(-c3ccc(Cl)cc3)nc3ccccc23)cc1	-7.95*	i	i	i	i
O=C(/C=C/c1ccccc1)c1ccc2c(c1)OCCCCO2	i	16.1*	i	i	i
CC(NC(=O)C(=O)N1CCCCC1)C(c1cccs1)N1CCN(C)CC1 (configuration not stated)	i	i	i	i	i
O=C(CCn1cccn1)Nc1ccc2c(c1)OCO2	i	i	i	i	i
O=C(O)c1ccc(C(=O)O)c(C(=O)c2ccc(NC(=O)c3ccccc3)cc2)c1	i	i	i	i	i
COc1cc(NC(=O)[C@@H]2CCCN2S(=O)(=O)c2cccc3cccnc23)cc(OC)c1OC	·	i	i	·	i
Cc1cc(C)c2nc(N3CCC(C(=O)NCCCN4CCCCC4)CC3)sc2c1	-7.9*	i	i	i	i
O=C(/C=C/c1ccccc1)Nc1ccc2c(c1)OCCO2	i	i	i	i	-4.58*
Nc1nonc1NC(=O)NN=C1CCCCC1	i	i	i	i	-5.88*
CCOC(=O)Cn1cc(C(=O)c2ccco2)c2ccccc21	i	i	i	i	i
Cn1cccc1CC(=O)N/N=C/c1ccc(Cl)cc1	i	10.9*	i	i	i
Cc1ccc(C)c(Nc2nc3ccccc3n3cnnc23)c1	i	i	i	i	i
O=C1/C(=C/C=C/c2ccccc2)Oc2c1ccc(O)c2CN1CCN(CCO)CC1	i	i	i	i	-5.68*
COc1ccccc1C(=O)NC(=O)COC(=O)Cn1[nH]c(=O)c2ccccc2c1=O	i	i	i	i	-4.52*
C#CCOCCOCCOCCNc1nc(N2CCN(C(=O)CCCCCCCCCCNC(=O)Cn3cc(CCCCCN)nn3)CC2)nc(N2CCN(C(=O)CCCCCCCCCCNC(=O)[C@H]([C@@H](C)CC)n3cc(CCCCN=C(N)N)nn3)CC2)n1	·	i	116*	·	i
Cc1ccc2[nH]cc(CCNC(=O)c3cccs3)c2c1	i	i	i	i	i
COC(=O)c1ccc(CN2CCC(CO)(CCOc3ccccc3)CC2)cc1	-6.95*	i	i	i	i
Cc1ccc(C(NC(=O)N2CCCC2)C(Cl)Cl)cc1F (configuration not stated)	i	i	i	i	-4.78*
CC/C(=N\N=C1\SC(C)C(=O)N1Cc1ccco1)c1ccccc1 (configuration not stated)	i	12.1*	i	i	i
COc1cc(CC(=O)N(C)CC(=O)Nc2ccc(Cl)c(C(F)(F)F)c2)cc(OC)c1OC	i	i	i	i	i
CC(C(=O)NCc1ccco1)c1ccc([N+](=O)[O-])cc1 (configuration not stated)	i	i	i	i	-4.52*
Cc1cc(NC(=O)COC(=O)CCS(=O)(=O)c2cc(Cl)ccc2Cl)no1	i	i	i	i	i
